Active and inactive are the calls of the source. The rule behind the calls is not given here.
Columns and labels:
[1] = molecular target: T1, Proteasome component C5 (Homo sapiens) (UniProt P20618); experiment: Inhibition of caspase-like activity of 20S proteasome in imatinib-resistant human SUP-B15 cells at 4 nM to 25 uM using Z-nLPnLD-aminoluciferin as substrate after 2 hrs by proteasome-Glo assay; type: cell-based
T1 sequence (whole entry): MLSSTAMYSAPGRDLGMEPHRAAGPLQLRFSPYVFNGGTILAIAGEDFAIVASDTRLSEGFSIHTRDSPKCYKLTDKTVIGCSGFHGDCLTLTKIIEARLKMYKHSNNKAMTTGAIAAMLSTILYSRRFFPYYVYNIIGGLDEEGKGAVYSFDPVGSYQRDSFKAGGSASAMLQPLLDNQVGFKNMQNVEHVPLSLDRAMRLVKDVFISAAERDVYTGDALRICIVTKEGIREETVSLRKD

[2] = system: SEM cells; experiment: Inhibition of HDAC6/chymotrypsin-like activity of 20S proteasome in human SEM cells assessed as decrease in aggresome accumulation at IC50 to 2 times IC50 after 18 hrs by fluorescence microscopic method; type: cell-based
Outline: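 Cells treated 18 h, then stained with a proteostat aggresome dye plus DNA stain. Imaged by fluorescence microscopy (63X objective) or analysed by FACS, with aggresome propensity factor from relative mean fluorescence intensity.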

[3] = system: SEM cells; experiment: Induction of early differentiation of human SEM cells assessed as increase in CD11b expression at IC50 to 2 times IC50 after 72 hrs by FACS analysis; type: functional, cell-based
Outline: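 Surface CD11b and CD14 measured by FACS using fluorochrome-coupled monoclonal antibodies with matched isotype controls, after treatment in liquid medium.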

[4] = system: SEM cells; experiment: Cell cycle arrest in human SEM cells assessed as accumulation at S phase after 48 hrs by propidium iodide staining-based FACS analysis; type: functional
[5] = molecular target: T2, Protein deacetylase HDAC6 (Homo sapiens) (UniProt Q9UBN7); experiment: Inhibition of HDAC6 in human HL60 cells assessed as increase in acetyl-alpha tubulin expression at 0.1 to 10 uM after 24 hrs by immunoblot assay; type: cell-based
T2 sequence (whole entry): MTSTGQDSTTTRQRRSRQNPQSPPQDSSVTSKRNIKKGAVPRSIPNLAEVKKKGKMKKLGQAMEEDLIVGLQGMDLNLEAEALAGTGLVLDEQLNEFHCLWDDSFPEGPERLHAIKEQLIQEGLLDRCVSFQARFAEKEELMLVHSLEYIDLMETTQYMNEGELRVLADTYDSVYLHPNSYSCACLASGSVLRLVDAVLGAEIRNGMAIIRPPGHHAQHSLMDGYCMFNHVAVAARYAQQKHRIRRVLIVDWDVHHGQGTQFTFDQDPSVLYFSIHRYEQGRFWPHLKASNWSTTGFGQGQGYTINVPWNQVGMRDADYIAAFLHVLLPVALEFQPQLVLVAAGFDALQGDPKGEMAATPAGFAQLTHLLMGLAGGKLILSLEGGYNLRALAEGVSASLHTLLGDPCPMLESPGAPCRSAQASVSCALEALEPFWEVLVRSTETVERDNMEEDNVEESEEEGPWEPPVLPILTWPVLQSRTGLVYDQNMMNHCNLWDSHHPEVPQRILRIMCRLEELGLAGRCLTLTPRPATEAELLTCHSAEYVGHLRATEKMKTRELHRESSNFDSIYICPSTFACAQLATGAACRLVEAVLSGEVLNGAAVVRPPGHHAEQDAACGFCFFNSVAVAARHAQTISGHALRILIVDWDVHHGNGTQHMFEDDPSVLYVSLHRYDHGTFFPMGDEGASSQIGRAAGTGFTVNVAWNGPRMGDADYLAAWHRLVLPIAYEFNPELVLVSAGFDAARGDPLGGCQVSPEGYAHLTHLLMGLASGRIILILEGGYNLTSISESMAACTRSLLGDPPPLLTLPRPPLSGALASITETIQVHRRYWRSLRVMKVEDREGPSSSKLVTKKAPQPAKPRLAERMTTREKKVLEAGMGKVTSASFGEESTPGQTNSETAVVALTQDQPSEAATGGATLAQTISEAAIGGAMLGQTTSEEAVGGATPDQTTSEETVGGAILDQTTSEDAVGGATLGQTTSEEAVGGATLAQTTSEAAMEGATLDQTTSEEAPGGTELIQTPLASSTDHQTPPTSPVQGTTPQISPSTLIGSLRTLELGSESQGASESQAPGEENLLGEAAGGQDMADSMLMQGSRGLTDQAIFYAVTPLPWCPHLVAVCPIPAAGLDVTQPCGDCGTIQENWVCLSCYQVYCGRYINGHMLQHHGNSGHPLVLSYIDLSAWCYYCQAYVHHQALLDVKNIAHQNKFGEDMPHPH
Outline: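 Cells exposed for 24 h at indicated concentrations; lysates immunoblotted for acetyl-α-tubulin, acetyl-histone H3, PARP, with GAPDH as loading control.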

[6] = Cytotoxicity against human BCP-ALL cells derived from patient 2 after 72 hrs by CellTiter-Glo luminescent cell viability assay; type: functional, cell-based
Outline: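 Compounds dispensed digitally at increasing concentrations, 50 nM–25 μM; viability read by CellTiter-Glo luminescence after 72 h. Raw data normalized to controls, IC50 from sigmoid dose curve by non-linear regression. Patient samples: primary cells from newly diagnosed or relapsed patients, cultured in stem cell expansion or mononuclear cell medium.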

[7] = system: KCL-22; experiment: Cytotoxicity against imatinib-resistant human KCL22 cells after 72 hrs by CellTiter-Glo luminescent cell viability assay; type: functional, cell-based; details: KCL-22, 72 h
Outline: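 Inhibitors dispensed in increasing concentrations (50 nM–25 μM) and cells exposed 72 h. Viability read by ATP-dependent luminescence (CellTiter-Glo). Raw data normalized to controls. IC50 obtained by sigmoid dose–response fit with non-linear regression.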

[8] = molecular target: Histone deacetylase 1 (Homo sapiens, UniProt Q13547); experiment: Inhibition of C-terminal FLAG-His-tagged full length recombinant human HDAC1 expressed in Sf21 insect cells using RHKK(Ac)AMC as substrate by fluorescence-based assay
[9] = system: SEM cells; experiment: Inhibition of HDAC6/chymotrypsin-like activity of 20S proteasome in human SEM cells assessed as increase in LC3B protein expression at 0.1 to 10 uM after 18 hrs by Western blot assay; type: cell-based
Outline: (§1)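 Cells treated 18 h at indicated concentrations; lysates analysed by western blot for heat shock (Grp94, HSP70, HSP40, HSP27), UPR (BIP, ATF4, ATF6, pJNK) and autophagy (LC3B, p62) proteins.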

[10] = system: SUP-B15; experiment: Cytotoxicity against imatinib-resistant human SUP-B15 cells after 72 hrs by CellTiter-Glo luminescent cell viability assay; type: functional, cell-based; details: SUP-B15, 72 h
[11] = system: SEM cells; experiment: Inhibition of HDAC6/chymotrypsin-like activity of 20S proteasome in human SEM cells assessed as increase in BIP protein expression at 0.1 to 10 uM after 18 hrs by Western blot assay; type: cell-based; outline: as §1
[12] = system: SEM cells; experiment: Induction of apoptosis in human SEM cells at IC50 to 2 times IC50 after 48 hrs by annexin V/propidium iodide staining-based FACS analysis relative to control; type: functional
Outline: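 After 48 h treatment at IC50 or 2x IC50, cells double-stained with annexin V and PI and analysed by FACS. Cells scored as living, early apoptotic (annexin V+), late apoptotic (both+) or necrotic (PI+).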

Chain of Histone deacetylase 1 (Q13547 whole entry): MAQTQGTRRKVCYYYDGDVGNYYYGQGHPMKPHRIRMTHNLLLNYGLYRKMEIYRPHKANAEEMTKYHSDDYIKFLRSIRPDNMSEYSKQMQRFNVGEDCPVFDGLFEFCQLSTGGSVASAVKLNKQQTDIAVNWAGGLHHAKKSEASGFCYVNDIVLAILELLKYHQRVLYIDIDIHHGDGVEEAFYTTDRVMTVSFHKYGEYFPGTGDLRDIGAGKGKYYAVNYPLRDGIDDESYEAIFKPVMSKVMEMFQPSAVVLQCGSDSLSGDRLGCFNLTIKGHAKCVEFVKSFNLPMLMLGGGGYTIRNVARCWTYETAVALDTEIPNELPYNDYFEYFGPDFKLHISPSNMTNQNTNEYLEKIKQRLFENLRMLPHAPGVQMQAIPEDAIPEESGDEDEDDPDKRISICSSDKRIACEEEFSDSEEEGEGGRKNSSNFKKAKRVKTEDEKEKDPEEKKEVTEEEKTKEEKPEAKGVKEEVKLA

- inhibition [1]: inactive
- inhibition [5]: Active
- IC50 [8]: 6.9 µM
Structure (SMILES): C[C@H](NC(=O)[C@H](CC(=O)NCC(C)(C)C)NC(=O)c1ccc(C(=O)NO)cc1)C(=O)NCc1ccccc1
- inhibition [2]: Active
- Activity [3]: Active
- Activity [4]: Dose-dependent effect
- IC50 [6]: 1.84 µM
- IC50 [7]: 2.58 µM
- inhibition [9]: Active
- IC50 [10]: 1.83 µM
- inhibition [11]: Active
- fold change (FC) [12]: 5
